From ChEMBL document CHEMBL1124444, “Hydroxyacetophenone-derived antagonists of the peptidoleukotrienes” (1989)

What was measured:
Cavia porcellus [1] = species: Cavia porcellus; test: Percent inhibition of the leukotriene E4 (LTE4)-induced contraction of guinea pig tracheal spirals at 1 uM concentration; type: functional; conditions: Trachea
Summary of the method: (§1)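 Guinea pig tracheal spirals were split into paired sections in 10 mL baths of modified Krebs at 37 °C, gassed with 95% O₂/5% CO₂, under 2 g resting tension. After 60 min equilibration (washes every 15 min), reproducible contractions to 8 nM LTD₄ or 8 nM LTE₄ were obtained. Compound was added for 10 min, then agonist challenge repeated; percent inhibition is relative to the vehicle-treated paired section.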

Cavia porcellus [2] = species: Cavia porcellus; test: (§2) Percent inhibition of the leukotriene E4 (LTE4)-induced contraction of guinea pig tracheal spirals at 10 uM concentration; NS means data was not statistically significant.; type: functional; conditions: Trachea; summary of the method: as §1
Cavia porcellus [3] = species: Cavia porcellus; test: Percent inhibition of the leukotriene E4 (LTE4)-induced contraction of guinea pig tracheal spirals at 50 uM concentration; type: functional; conditions: Trachea; summary of the method: as §1
Cavia porcellus [4] = species: Cavia porcellus; test: Percent inhibition of the leukotriene D4 (LTD4)-induced contraction of guinea pig tracheal spirals at 10 uM concentration; NS means data was not statistically significant; type: functional; conditions: Trachea; summary of the method: as §1
Cavia porcellus [5] = species: Cavia porcellus; test: Inhibition of the leukotriene D4 (LTD4)-induced contraction of guinea pig tracheal spirals at 10 uM concentration; type: functional; conditions: Trachea; summary of the method: as §1
Cavia porcellus [6] = species: Cavia porcellus; test: Percent inhibition of the leukotriene D4 (LTD4)-induced contraction of guinea pig tracheal spirals at 100 uM concentration; type: functional; conditions: Trachea; summary of the method: as §1
[7] = target: T1, Cysteinyl leukotriene receptor 1 (Cavia porcellus) (UniProt Q2NNR5); test: Dissociation constant (KB) versus Cysteinyl leukotriene D4 receptor was evaluated in vitro in isolated guinea pig tracheal strips
T1 sequence (whole entry): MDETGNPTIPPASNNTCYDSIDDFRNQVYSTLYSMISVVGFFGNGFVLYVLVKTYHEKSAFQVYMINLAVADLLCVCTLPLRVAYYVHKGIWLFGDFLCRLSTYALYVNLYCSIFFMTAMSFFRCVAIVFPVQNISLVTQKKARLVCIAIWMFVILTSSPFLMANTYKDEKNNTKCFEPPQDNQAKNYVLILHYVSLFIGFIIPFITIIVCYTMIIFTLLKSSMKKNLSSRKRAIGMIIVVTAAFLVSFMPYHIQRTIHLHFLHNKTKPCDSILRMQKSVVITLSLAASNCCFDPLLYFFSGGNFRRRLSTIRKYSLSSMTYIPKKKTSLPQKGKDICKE

Cavia porcellus [8] = test: Compound (50 mg/kg, intraperitoneally) was tested in spontaneously breathing, conscious guinea pigs challenged with aerosolized LTD4 (60-min pretreatment); type: functional
Cavia porcellus [9] = species: Cavia porcellus; test: Percent inhibition of the leukotriene D4 (LTD4)-induced contraction of guinea pig tracheal spirals at 10 uM concentration; NS means data was not statistically significant.; type: functional; conditions: Trachea; summary of the method: as §1
Cavia porcellus [10] = species: Cavia porcellus; test: Percent inhibition of the leukotriene D4 (LTD4)-induced contraction of guinea pig tracheal spirals at 5 uM concentration; type: functional; conditions: Trachea; summary of the method: as §1
[11] = target: T1, Cysteinyl leukotriene receptor 1 (Cavia porcellus); test: Dissociation constant (KB) […] was evaluated in vitro in isolated guinea pig tracheal strips
Cavia porcellus [12] = test: Compound (50 mg/kg, intraperitoneally) was tested in spontaneously breathing, conscious guinea pigs challenged with aerosolized LTD4 (30-min pretreatment); type: functional
Cavia porcellus [13] = species: Cavia porcellus; test: Percent inhibition of the leukotriene D4 (LTD4)-induced contraction of guinea pig tracheal spirals at 4 uM concentration; type: functional; conditions: Trachea; summary of the method: as §1
Cavia porcellus [14] = species: Cavia porcellus; test: Percent inhibition of the leukotriene E4 (LTE4)-induced contraction of guinea pig tracheal spirals at 1 uM concentration; conditions: Trachea
Cavia porcellus [15] = species: Cavia porcellus; test: Percent inhibition of the leukotriene E4 (LTE4)-induced contraction of guinea pig tracheal spirals at 5 uM concentration; type: functional; conditions: Trachea; summary of the method: as §1
Cavia porcellus [16] = species: Cavia porcellus; test: Percent inhibition of the leukotriene E4 (LTE4)-induced contraction of guinea pig tracheal spirals at 50 uM concentration; NS means data was not statistically significant.; type: functional; conditions: Trachea; summary of the method: as §1
Cavia porcellus [17] = species: Cavia porcellus; test: Percent inhibition of the leukotriene E4 (LTE4)-induced contraction of guinea pig tracheal spirals at 10 uM concentration; type: functional; conditions: Trachea; summary of the method: as §1
Cavia porcellus [18] = species: Cavia porcellus; test: Percent inhibition of the leukotriene D4 (LTD4)-induced contraction of guinea pig tracheal spirals at 4 uM concentration; NS means data was not statistically significant.; type: functional; conditions: Trachea; summary of the method: as §1
Cavia porcellus [19] = species: Cavia porcellus; test: Percent inhibition of the leukotriene E4 (LTE4)-induced contraction of guinea pig tracheal spirals at 3.3 uM concentration; conditions: Trachea
Cavia porcellus [20] = species: Cavia porcellus; test: Percent inhibition of the leukotriene E4 (LTE4)-induced contraction of guinea pig tracheal spirals at 10 uM concentration; NS means data was not statistically significant; type: functional; conditions: Trachea; summary of the method: as §1
Cavia porcellus [21] = species: Cavia porcellus; test: Percent inhibition of the leukotriene D4 (LTD4)-induced contraction of guinea pig tracheal spirals at 4 uM concentration; NS means data was not statistically significant; type: functional; conditions: Trachea; summary of the method: as §1
Cavia porcellus [22] = species: Cavia porcellus; test: Percent inhibition of the leukotriene E4 ([…])-induced contraction of guinea pig tracheal spirals at 1 uM concentration; NS means data was not statistically significant.; type: functional; conditions: Trachea; summary of the method: as §1
Cavia porcellus [23] = species: Cavia porcellus; test: as §2; type: functional, organism-based; conditions: Trachea; summary of the method: as §1

COc1cc(C(=O)O)ccc1COc1ccc(C(C)=O)c(O)c1CC(C)C
inhibition at 1 µM (Cavia porcellus [1]): 22%

CCCc1c(OCc2ccc(C(=O)O)cc2OC)ccc(C(=O)N(C)C)c1O
inhibition (Cavia porcellus [2]): Not statistically significant | inhibition at 50 µM (Cavia porcellus [3]): 84%

COc1cc(C(=O)O)ccc1COc1ccc2c(C)cc(=O)oc2c1
inhibition (Cavia porcellus [4]): Not statistically significant

CCCc1c(OCCCSCC(=O)O)ccc(C(C)=O)c1O
inhibition at 10 µM (Cavia porcellus [5]): 62% | inhibition at 100 µM (Cavia porcellus [6]): 100%

CCCc1c(OCc2ccc(C(=O)O)cc2OC)ccc(C(C)=O)c1O
Kb [7]: 360 nM | Protection (Cavia porcellus [8]): 19% | inhibition at 10 µM (Cavia porcellus [5]): 99%

CCCc1c(OCCC[S+]([O-])CC(=O)O)ccc(C(C)=O)c1O (stereo not given)
inhibition (Cavia porcellus [9]): Not statistically significant

CCC(C)c1c(OCc2ccc(C(=O)O)cc2OC)ccc(C(C)=O)c1O (stereo not given)
inhibition at 5 µM (Cavia porcellus [10]): 85% | inhibition at 10 µM (Cavia porcellus [5]): 100%

CCCc1c(OCc2cccc(/C=C/C(=O)O)c2)ccc(C(C)=O)c1O
Kb [11]: 630 nM | Protection (Cavia porcellus [12]): 19% | inhibition at 4 µM (Cavia porcellus [13]): 66% | inhibition at 1 µM (Cavia porcellus [14]): 41%

C=C(C)Cc1c(OCc2ccc(C(=O)O)cc2OC)ccc(C(C)=O)c1O
Kb [11]: 1640 nM | inhibition at 5 µM (Cavia porcellus [15]): 82% | inhibition at 1 µM (Cavia porcellus [1]): 35% | Protection (Cavia porcellus [8]): 30%

CCCc1c(OCc2ccc(/C=C/C(=O)O)cc2)ccc(C(C)=O)c1O
Kb [11]: 570 nM | Protection (Cavia porcellus [8]): 34% | inhibition at 1 µM (Cavia porcellus [14]): 48%

CCCc1c(OCc2ccccc2C(=O)O)ccc(C(C)=O)c1O
inhibition (Cavia porcellus [9]): Not statistically significant | inhibition at 100 µM (Cavia porcellus [6]): 91%

CCCc1c(OCc2ccc(C(=O)O)cc2OC)ccc2c(C)cc(=O)oc12
Protection (Cavia porcellus [12]): 27% | inhibition at 10 µM (Cavia porcellus [5]): 78% | inhibition at 4 µM (Cavia porcellus [13]): 44%

CCCc1c(OCc2ccc(C(=O)O)cc2OC)ccc(C(=O)O)c1O
inhibition (Cavia porcellus [16]): Not statistically significant

CCCc1c(OCc2ccc(C(=O)O)cc2OC)ccc(C(N)=O)c1O
inhibition at 50 µM (Cavia porcellus [3]): 86% | inhibition at 10 µM (Cavia porcellus [5]): 72%

COc1cc(C(=O)O)ccc1COc1ccc(C(C)=O)c(O)c1CCCC(=O)O
inhibition (Cavia porcellus [16]): Not statistically significant

CCCN(Cc1ccc(C(=O)O)cc1OC)c1ccc(C(C)=O)c(O)c1
inhibition at 10 µM (Cavia porcellus [17]): 24% | inhibition at 50 µM (Cavia porcellus [3]): 35%

CCCc1c(OCc2ccc(C(=O)O)cc2OC)ccc(C(C)=O)c1N
inhibition (Cavia porcellus [18]): Not statistically significant | inhibition at 10 µM (Cavia porcellus [5]): 43%

CCCc1c(OCC(O)CNC(CS)C(=O)NCC(=O)O)ccc(C(C)=O)c1O (stereo not given)
inhibition at 100 µM (Cavia porcellus [6]): 33%

CCCc1c(OCc2ccc(C(=O)O)cc2OC)ccc(C(=O)OC)c1O
Kb [11]: 3180 nM | inhibition at 5 µM (Cavia porcellus [15]): 52% | Protection (Cavia porcellus [8]): 29%

CCCc1c(OCc2ccc(C(=O)Nc3nn[nH]n3)cc2OC)ccc(C(C)=O)c1O
inhibition at 3.3 µM (Cavia porcellus [19]): 43%

C/C=C(\c1ccccc1)c1c(OCc2ccc(C(=O)O)cc2OC)ccc(C(C)=O)c1O
inhibition at 5 µM (Cavia porcellus [10]): 24%

CCCc1c(OCc2cc(/C=C\C(=O)O)ccc2OC)ccc(C(C)=O)c1O
inhibition at 10 µM (Cavia porcellus [5]): 28% | inhibition at 1 µM (Cavia porcellus [14]): 14%

CCCc1c(OCc2ccc(C(=O)O)cc2OC)ccc(C(=O)Oc2ccccc2)c1O
inhibition (Cavia porcellus [20]): Not statistically significant

CCCc1c(OCc2ccc(C(=O)O)c(OC)c2)ccc(C(C)=O)c1O
inhibition (Cavia porcellus [21]): Not statistically significant | inhibition at 10 µM (Cavia porcellus [5]): 44%

CCCc1c(OCc2ccc(C(=O)O)cc2F)ccc(C(C)=O)c1O
Kb [11]: 520 nM | Protection (Cavia porcellus [12]): 18% | Protection (Cavia porcellus [8]): 0% | inhibition at 10 µM (Cavia porcellus [5]): 99%

CCCc1c(OCCCCc2nnn[nH]2)ccc(C(C)=O)c1O [TOMELUKAST]
Kb [7]: 180 nM | Protection (Cavia porcellus [8]): 49%

COc1cc(C(=O)O)ccc1COc1ccc(C(C)=O)c(O)c1C=C(C)C
inhibition at 5 µM (Cavia porcellus [15]): 69%

CCCc1c(OCc2ccc(C(=O)O)cc2OC)ccc(C(=O)CC)c1O
inhibition (Cavia porcellus [22]): Not statistically significant | inhibition at 10 µM (Cavia porcellus [17]): 97% | inhibition at 5 µM (Cavia porcellus [15]): 73%

CCCc1cc2c(C)cc(=O)oc2cc1OCc1ccc(C(=O)O)cc1OC
inhibition (Cavia porcellus [23]): Not statistically significant

CCCc1c(OCc2cccc(C(=O)O)c2)ccc(C(C)=O)c1O
inhibition at 10 µM (Cavia porcellus [5]): 50% | inhibition at 100 µM (Cavia porcellus [6]): 100%
